According to ChEMBL document CHEMBL1151428, “Capability of 11 antipneumococcal antibiotics to select for resistance by multistep and single-step methodologies” (2007):
Converted amounts (≈) assume the structure as drawn.

Legend:
Assay type in all cases: functional
Streptococcus pneumoniae [1] = experiment: Antimicrobial activity against drug-resistant Streptococcus pneumoniae isolate 2527 after 14 passages with gemifloxacin measured after 10 antibiotic-free subculture by multi-step resistance selection technique
Procedure, shortened: (§1)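 Mutants selected by daily broth passage in subinhibitory drug in cation-adjusted Mueller-Hinton broth with 5% lysed horse blood. Stability was tested by 10 daily passages on blood agar without antibiotic, then macrodilution MIC.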

Streptococcus pneumoniae [2] = experiment: Antimicrobial activity against drug-resistant Streptococcus pneumoniae isolate 3665 after 38 passages by multi-step resistance selection technique
Procedure, shortened: (§2)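 Daily serial passage in broth at subinhibitory drug levels: 1 ml cation-adjusted Mueller-Hinton broth with 5% lysed horse blood; fresh broth for tigecycline. Each day 10 μl inoculum taken from the tube one to two dilutions below MIC matching growth-control turbidity, used to set next MIC. Continued until ≥8-fold MIC rise, minimum 14, maximum 50 passages; MIC read by macrodilution.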

Streptococcus pneumoniae [3] = experiment: Antimicrobial activity against drug-resistant Streptococcus pneumoniae isolate 3009 after 21 passages with gemifloxacin measured after 10 antibiotic-free subculture by multi-step resistance selection technique; procedure, shortened: as §1
Streptococcus pneumoniae [4] = experiment: Antimicrobial activity against drug-resistant Streptococcus pneumoniae isolate 2527 after 50 passages by multi-step resistance selection technique
Procedure, shortened: (§3)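 Daily serial passage in subinhibitory drug levels in 1 ml cation-adjusted Mueller-Hinton broth with 5% lysed horse blood; fresh broth for tigecycline. Each day, 10 μl were taken from the tube one to two dilutions below the MIC whose turbidity matched the growth control, and used to set the next MIC. […] MIC by macrodilution.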

Streptococcus pneumoniae [5] = experiment: Antimicrobial activity against drug-resistant Streptococcus pneumoniae isolate 3665 after 38 passages with moxifloxacin measured after 10 antibiotic-free subculture by multi-step resistance selection technique
Streptococcus pneumoniae [6] = experiment: Antimicrobial activity against drug-resistant Streptococcus pneumoniae isolate 3676 after 50 passages by multi-step resistance selection technique; procedure, shortened: as §2
Streptococcus pneumoniae [7] = experiment: Antimicrobial activity against drug-resistant Streptococcus pneumoniae isolate 1076 after 35 passages by multi-step resistance selection technique; procedure, shortened: as §3
Streptococcus pneumoniae [8] = experiment: Antimicrobial activity against drug-resistant Streptococcus pneumoniae isolate 1076 by NCCLS M7-A7 method
Streptococcus pneumoniae [9] = experiment: Antimicrobial activity against drug-resistant Streptococcus pneumoniae isolate 3676 after 50 passages with moxifloxacin measured after 10 antibiotic-free subculture by multi-step resistance selection technique
Streptococcus pneumoniae [10] = experiment: Antimicrobial activity against drug-resistant Streptococcus pneumoniae isolate 3243 after 20 passages by multi-step resistance selection technique; procedure, shortened: as §3
Streptococcus pneumoniae [11] = experiment: Antimicrobial activity against drug-resistant Streptococcus pneumoniae isolate 3009 after 19 passages by multi-step resistance selection technique; procedure, shortened: as §3
Streptococcus pneumoniae [12] = experiment: Antimicrobial activity against drug-resistant Streptococcus pneumoniae isolate 2527 by NCCLS M7-A7 method
Streptococcus pneumoniae [13] = experiment: Antimicrobial activity against drug-resistant Streptococcus pneumoniae isolate 1076 after 14 passages with Telithromycin measured after 10 antibiotic-free subculture by multi-step resistance selection technique; procedure, shortened: as §1

COc1c(N2C[C@@H]3CCCN[C@@H]3C2)c(F)cc2c(=O)c(C(=O)O)cn(C3CC3)c12 [MOXIFLOXACIN]
MIC (Streptococcus pneumoniae [1]): 8 µg/mL (≈ 19.9 µM) | MIC (Streptococcus pneumoniae [2]): 1 µg/mL (≈ 2.49 µM) | MIC (Streptococcus pneumoniae [3]): 2 µg/mL (≈ 4.98 µM) | MIC (Streptococcus pneumoniae [4]): 8 µg/mL (≈ 19.9 µM) | MIC (Streptococcus pneumoniae [5]): 1 µg/mL (≈ 2.49 µM) | MIC (Streptococcus pneumoniae [6]): 8 µg/mL (≈ 19.9 µM) | MIC (Streptococcus pneumoniae [7]): 8 µg/mL (≈ 19.9 µM) | MIC (Streptococcus pneumoniae [8]): 1 µg/mL (≈ 2.49 µM) | MIC (Streptococcus pneumoniae [9]): 8 µg/mL (≈ 19.9 µM) | MIC (Streptococcus pneumoniae [10]): 1 µg/mL (≈ 2.49 µM) | MIC (Streptococcus pneumoniae [11]): 2 µg/mL (≈ 4.98 µM) | MIC (Streptococcus pneumoniae [12]): 2 µg/mL (≈ 4.98 µM) | MIC (Streptococcus pneumoniae [13]): 1 µg/mL (≈ 2.49 µM)
